Reference: ChEMBL document CHEMBL1121714, “Nonsteroidal antiinflammatory agents. 2. Synthesis of 4',5-disubstituted 3-biphenylylacetic acids and their derivatives with antiinflammatory and analgesic activities” (J Med Chem, 1981)

Tests used:
Mus musculus = assay: Analgesic activity against AcOH writhing after po administration.
[1] = Acute toxicity was determined 168 hr after a single ip injection to groups of four male ddY mice.; assay type: organism-based; conditions: mouse, in vivo
In short: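 LD50 calculated by the method of Weil.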

Rattus norvegicus [2] = assay: Inhibitory activity on carrageenan-induced paw edema in rats 3h after po administration of 50 mg/kg; assay type: functional
In short: (§1)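 Oral dosing, screened first at 50 mg/kg and retested at 20 and 10 mg/kg if inhibition was 30% or more. Paw volume was remeasured at 3 h, and the increase was compared with controls to give percent inhibition.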

Rattus norvegicus [3] = assay: Inhibitory activity on carrageenan-induced paw edema in rats 3h after po administration of 20 mg/kg; assay type: functional
In short: as §1

Rattus norvegicus [4] = assay: Inhibitory activity on carrageenan-induced paw edema in rats 3h after po administration of 10 mg/kg; assay type: functional
In short: as §1

Rattus norvegicus [5] = assay: Inhibitory activity on carrageenan-induced paw edema in rats 3h after administration of 20 mg/kg; assay type: functional
In short: as §1

Rattus norvegicus [6] = assay: Inhibitory activity on carrageenan-induced paw edema in rats 3h after po administration of 0.5 mg/kg; assay type: functional; conditions: read-out: Inhibition
Rattus norvegicus [7] = assay: Inhibitory activity on carrageenan-induced paw edema in rats 3h after po administration of 5 mg/kg; assay type: functional; conditions: read-out: Inhibition
Rattus norvegicus [8] = assay: Inhibitory activity on carrageenan-induced paw edema in rats 3h after po administration of 2 mg/kg; assay type: functional; conditions: read-out: Inhibition

Structure (SMILES)	ED50 (Mus musculus) [mg/kg]	LD50 at 168 h [1] [mg/kg]	inhibition in vivo at 50 mg/kg (Rattus norvegicus [2]) [%]	inhibition in vivo at 20 mg/kg (Rattus norvegicus [3]) [%]	inhibition in vivo at 10 mg/kg (Rattus norvegicus [4]) [%]	inhibition in vivo at 20 mg/kg (Rattus norvegicus [5]) [%]	inhibition in vivo at 0.5 mg/kg (Rattus norvegicus [6]) [%]	inhibition in vivo at 5 mg/kg (Rattus norvegicus [7]) [%]	inhibition in vivo at 2 mg/kg (Rattus norvegicus [8]) [%]
COc1ccc(-c2cccc(CC(=O)O)c2)cc1	> 50	> 800	11						
O=C(O)Cc1cccc(-c2ccccc2)c1	> 50	566	47	0					
CC(=O)Nc1cc(CC(=O)O)cc(-c2ccc(Cl)cc2)c1	> 50	476	0						
COc1ccc(-c2cc(CC(=O)O)cc(NC(C)=O)c2)cc1	> 50	> 800	15						
O=C(O)Cc1cc(Cl)cc(-c2ccccc2)c1	> 50	283	32	25					
COc1ccc(-c2cc(Cl)cc(C(C)C(=O)O)c2)cc1 (centres undefined)	> 50	283	8						
COc1cc(CC(=O)O)cc(-c2ccc(Cl)cc2)c1	16.1		53	65	39				
COc1ccc(-c2cc(Cl)cc(CC(=O)O)c2)cc1	> 50	570	19						
O=C(O)Cc1cc(F)cc(-c2ccccc2)c1	> 50	566	50		26	45			
CC(C(=O)O)c1cccc(-c2ccccc2)c1 (centres undefined)	26.8	566	17						
O=C(O)Cc1cc(F)cc(-c2ccc(Cl)cc2)c1	> 50	283	38	16					
CC(C(=O)O)c1cc(Cl)cc(-c2ccc(Cl)cc2)c1 (centres undefined)	> 50	200	< 41	< 33					
COc1ccc(-c2cc(N)cc(CC(=O)O)c2)cc1	> 50	800	0						
O=C(O)Cc1cc(Cl)cc(-c2ccc(Cl)cc2)c1	> 50	283	45	29					
CC(C(=O)O)c1cc(F)cc(-c2ccc(Cl)cc2)c1 (centres undefined)	> 50	200	< 39	< 26					
O=C(O)Cc1cccc(-c2ccc(Cl)cc2)c1	> 50	238	44	< 25					
COc1ccc(-c2cccc(C(C)C(=O)O)c2)cc1 (centres undefined)	> 50	566	0						
COc1ccc2c(c1)c(CC(=O)O)c(C)n2C(=O)c1ccc(Cl)cc1 [INDOMETHACIN]	3.1						19	45	25
CC(C(=O)O)c1cc(F)cc(-c2ccccc2)c1 (centres undefined)	> 50	566	31						
CC(=O)Nc1cc(CC(=O)O)cc(-c2ccccc2)c1	> 50	> 800	5						
Nc1cc(CC(=O)O)cc(-c2ccccc2)c1	> 50	566	0						
Nc1cc(CC(=O)O)cc(-c2ccc(Cl)cc2)c1	> 50	400	16						
CC(C(=O)O)c1cccc(-c2ccc(Cl)cc2)c1 (centres undefined)	45	283	35	31					
CC(C(=O)O)c1cc(Cl)cc(-c2ccccc2)c1 (centres undefined)	> 50	168	4						
